Test results as given in ChEMBL document CHEMBL3120055, “HPLC-based activity profiling for GABAA receptor modulators in Adenocarpus cincinnatus” (J Nat Prod, 2014).
Active and inactive are the calls of the source. The rule behind the calls is not given here.

How the values were obtained:
Rattus norvegicus [1] = species: Rattus norvegicus; assay: Positive allosteric modulation of rat alpha1beta2gamma2S GABAA receptor expressed in Xenopus laevis oocytes assessed as potentiation of GABA-induced chloride current at 100 uM by two-microelectrode voltage clamp electrophysiology relative to control; format: cell-based
Rattus norvegicus [2] = species: Rattus norvegicus; assay: Agonist activity at rat alpha1beta2gamma2S GABAA receptor expressed in Xenopus laevis oocytes assessed as direct activation of chloride current in absence of GABA at 0.1 to 30 uM by two-microelectrode voltage clamp electrophysiology
[3] = Positive allosteric modulation of rat alpha1beta2gamma2S GABAA receptor expressed in Xenopus laevis oocytes assessed as potentiation of GABA-induced chloride current by two-microelectrode voltage clamp electrophysiology; format: cell-based
How it was run: (§1)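 Rat α1β2γ2s cRNAs (1:1:10) were injected into collagenase-treated Xenopus oocytes, which were kept at 18 °C in ND96 and recorded on days 1–5. Two-electrode clamp was held at −70 mV in bath containing 90 mM NaCl and 5 mM HEPES, pH 7.4. Compound at 0.1–300 μM was co-applied with GABA EC5–10 by fast perfusion, with 1% DMSO final. Enhancement is I(GABA+Comp)/IGABA − 1, given as mean ± SE from four oocytes across three batches.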

Rattus norvegicus [4] = species: Rattus norvegicus; assay: Positive allosteric modulation of rat alpha1beta2gamma2S GABAA receptor expressed in Xenopus laevis oocytes assessed as potentiation of GABA-induced chloride current by two-microelectrode voltage clamp electrophysiology relative to control; format: cell-based; how it was run: as §1
Rattus norvegicus [5] = species: Rattus norvegicus; assay: Positive allosteric modulation of rat alpha1beta2gamma2S GABAA receptor expressed in Xenopus laevis oocytes assessed as potentiation of GABA-induced chloride current at 1 uM by two-microelectrode voltage clamp electrophysiology relative to control; format: cell-based
How it was run: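 Rat α1β2γ2s cRNAs (1:1:10) injected into collagenase-defolliculated oocytes, kept at 18 °C in ND96 with penicillin-streptomycin, and recorded on days 1–5. Test agent applied by fast perfusion with GABA EC5–10 in 1% DMSO final. Enhancement = I(GABA+Comp)/IGABA − 1.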

Rattus norvegicus [6] = species: Rattus norvegicus; assay: Positive allosteric modulation of rat alpha1beta2gamma2S GABAA receptor expressed in Xenopus laevis oocytes assessed as potentiation of GABA-induced chloride current at 300 uM by two-microelectrode voltage clamp electrophysiology; format: cell-based; how it was run: as §1

## Oc1ccc2c(c1)OC[C@H]1c3cc4c(cc3O[C@@H]21)OCO4
Rattus norvegicus [1]
  %max: 238%

## CC(C)=CCc1c(O)ccc2c(=O)c(-c3ccc(O)cc3)coc12
Rattus norvegicus [1]
  %max: 192%

## CC(C)=CCc1c(O)c(CCC(C)(C)O)cc2c1O[C@H](c1ccc(O)cc1)[C@@H](O)C2=O
Rattus norvegicus [1]
  %max: -26%

## CC(C)=CCc1cc2c(cc1O)OCC(c1ccc(O)cc1O)C2=O (stereo unspecified)
Rattus norvegicus [1]
  %max: 199%

## O=C1c2ccc(O)cc2O[C@H](c2ccccc2)[C@H]1O
Rattus norvegicus [1]
  %max: 11.7%

## CC(C)=CCc1c(O)ccc2c(=O)c(-c3ccc(O)cc3O)coc12
Rattus norvegicus [2]
  Activity: inactive
[3]
  EC50: 2.8 µM
Rattus norvegicus [1]
  %max: 560%
Rattus norvegicus [4]
  Emax: 553%

## CO[C@H](Cc1ccccc1)C(=O)c1ccc(O)cc1O
Rattus norvegicus [1]
  %max: 88.8%

## CC(C)=CCc1cc2c(c(CC=C(C)C)c1O)O[C@H](c1ccc(O)cc1)[C@@H](O)C2=O
Rattus norvegicus [1]
  %max: 287%

## CN1C(=O)CN=C(c2ccccc2)c2cc(Cl)ccc21
Rattus norvegicus [5]
  Activity: 231%

## Oc1ccc2c(c1)OC[C@H]1c3cc4ccoc4cc3O[C@@H]21
Rattus norvegicus [1]
  %max: 213%

## CC(C)(O)CCc1cc2c(cc1O)O[C@H]1c3ccc(O)cc3OC[C@@H]21
Rattus norvegicus [2]
  Activity: inactive
[3]
  EC50: 8.6 µM
Rattus norvegicus [6]
  Activity: inactive
Rattus norvegicus [1]
  %max: 489%
Rattus norvegicus [4]
  Emax: 640%

## CC1(C)C=Cc2cc3c(cc2O1)O[C@H]1c2ccc(O)cc2OC[C@@H]31 [ISONEORAUTENOL]
Rattus norvegicus [2]
  Activity: inactive
[3]
  EC50: 40.7 µM
Rattus norvegicus [6]
  Activity: inactive
Rattus norvegicus [1]
  %max: 388%
Rattus norvegicus [4]
  Emax: 771%

## CC(C)=CCc1c(O)ccc2c1OCC(c1ccc(O)cc1O)C2=O (stereo unspecified)
Rattus norvegicus [1]
  %max: 361%

## CO/C(=C\c1ccccc1)C(=O)c1ccc(O)cc1O
Rattus norvegicus [1]
  %max: 228%

## CC(C)=CCc1c(O)ccc2c1O[C@H](c1ccc(O)cc1)[C@@H](O)C2=O
Rattus norvegicus [1]
  %max: 272%

## CC(C)=CCc1cc2c(cc1O)O[C@H]1c3ccc(O)c(O)c3OC[C@@H]21
Rattus norvegicus [2]
  Activity: inactive
[3]
  EC50: 18.8 µM
Rattus norvegicus [6]
  Activity: inactive
Rattus norvegicus [1]
  %max: 454%
Rattus norvegicus [4]
  Emax: 491%
